SR-BI DiI inh: inhibitors of SR-BI mediated HDL lipid uptake, primary screen, ldlA[mSR-BI] cells, fluorescence, single point; Scavenger receptor class B member 1 (Mus musculus), Q61009; ldlA[mSR-BI] CHO cells, DiI-HDL uptake fluorescence, 3 h; 320,000 compounds, 0.96% hits; inhibition, % at 12.5 µM;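 active = mean replicate inhibition of at least 70% and a set share of replicates each scoring 70 or more; inconclusive = meets just one of the two criteria; inactive = fails both criteria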;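 also: 0% = median of neutral control wells and 100% = median of positive control wells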
Target sequence (Q61009 whole entry, looked up): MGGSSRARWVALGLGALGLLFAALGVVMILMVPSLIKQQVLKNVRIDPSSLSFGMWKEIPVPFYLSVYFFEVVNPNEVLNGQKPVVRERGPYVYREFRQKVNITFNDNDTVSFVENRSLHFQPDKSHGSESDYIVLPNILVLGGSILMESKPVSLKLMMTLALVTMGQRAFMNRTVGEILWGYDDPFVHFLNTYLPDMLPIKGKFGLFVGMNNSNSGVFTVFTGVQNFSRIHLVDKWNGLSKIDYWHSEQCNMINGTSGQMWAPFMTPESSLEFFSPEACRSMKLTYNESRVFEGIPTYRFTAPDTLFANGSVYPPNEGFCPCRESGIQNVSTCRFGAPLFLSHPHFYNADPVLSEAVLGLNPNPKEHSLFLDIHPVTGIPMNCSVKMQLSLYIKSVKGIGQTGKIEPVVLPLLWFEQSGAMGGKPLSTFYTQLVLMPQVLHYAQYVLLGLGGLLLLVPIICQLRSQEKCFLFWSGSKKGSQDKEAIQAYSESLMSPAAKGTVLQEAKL
m5-HT2A agonist: mouse Htr2a agonists via beta-arrestin recruitment, primary screen, cell-based, luminescence; 5-hydroxytryptamine receptor 2A (Mus musculus), P35363; CHO-K1 mHTR2A beta-arrestin complementation; percent of 30 µM serotonin response; activation, % at 7.6 µM; 360,000 compounds, 0.66% hits; AID 624169, 2012;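 active = activation above a run cutoff, the mean activation of all tested compounds plus 3 SD, cut at about 14% in these data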;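 also: 0% = plate median of compound wells and 100% = 30 µM serotonin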
Calb FLC: C. albicans growth inhibition with fluconazole, primary screen, CaCi-2 strain, Alamar Blue fluorescence; AID 1979, 2009; 300,000 compounds, 0.57% hits; C. albicans CaCi-2 + fluconazole, 48 h; growth inhibition, % (test concentration not listed);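 active = growth inhibition above about 58% in most replicates, limit read from the data, passing the limit was not always enough; inconclusive = exactly half the replicates above a set limit; inactive = most replicates below a set limit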;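 also: all wells also contain fluconazole at 8 µg/ml as a sub-toxic cotreatment; 0% = median of DMSO wells and 100% = median of geldanamycin control wells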
SR-BI uptake up: activators of SR-BI mediated DiI-HDL uptake, primary screen, ldlA[mSR-BI] CHO cells, DiI fluorescence | AID 504775, 2011 | 320,000 compounds, 0.096% hits | activation, % at 12.5 µM | 3 h; 100 = double the neutral-control signal;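 active = mean replicate activation of at least 60% and every replicate at or above 60%; inconclusive = mean or all-replicate condition met, but not both; inactive = mean below 60% and not all replicates reaching 60%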;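 also: 0% = median plate neutral-control signal and 100% = twice that signal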
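Material – SR-BI-overexpressing, LDLR-lacking CHO cells · Medium – BSA-supplemented, HEPES-buffered Ham's F12, pH 7.4 · Doses – single concentration · Times – compound with DiI-HDL co-incubation, 3 h at 37 °C · Measured by – bottom-read fluorescence, 550/595 nm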
beta cell repl: inducers of MIN6 beta-cell proliferation, primary screen, ATP luminescence, uHTS; proliferation, % at 10 µM; AID 2380, 2010; 330,000 compounds, 0.29% hits; MIN6 cells proliferation, ATPlite luminescence, 48 h; cells starved in 0.2% serum; 100% = growth in 10% serum;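 active = compounds whose signal lies at least 3.5 SD above the mean of all wells on their plate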;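 also: 0% = DMSO-treated cells in low-serum medium and 100% = 10% serum control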
Insulin prom up: insulin promoter activators in MIN6 cells, imaging, high-content screening, mouse beta cells; 190,000 compounds, 0.3% hits; z-score at 5 µM; MIN6 insulin promoter-GFP reporter; hits give high values; AID 1625, 2009;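 active = z-score above 3 at 5 µM with at least 500 cells counted in the well; inconclusive = wells under 500 cells, flagged as cytotoxic or low count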
An asterisk follows results filed as active; ? = inconclusive; . = no result given. Shown are actives, neighbours in structure and some others; about 2.4% of the full set was active somewhere.

SMILES | SR-BI DiI inh | m5-HT2A agonist | Calb FLC | SR-BI uptake up | beta cell repl | Insulin prom up
N=C1c2ccccc2CN1NC(=O)C1CC1 | -66.0 | 0.9 | -3.6 | 66.0* | -0.6 | -0.02
CCN(CC)C(=O)c1ccc(NC(=O)c2ccc(-n3cncn3)c([N+](=O)[O-])c2)cc1 | 4.1 | 7.5 | 31.3 | -4.1 | -4.9 | .
Cc1oc2ccc(OC(=O)N(C)C)cc2c1C(=O)OC(C)C | 1.8 | -2.2 | 106.6* | -1.8 | -1.8 | -0.59
CC(=O)OC(C)(C)/C=C/C(=O)[C@](C)(O)C1[C@H](O)C[C@@]2(C)C3CC=C4C(C[C@H](O)C(=O)C4(C)C)[C@]3(C)C(=O)C[C@]12C (stereo partly specified) | -6.1 | 16.4* | . | 6.1 | 0.5 | .
CC(C)CN(CC(C)C)C(=O)C1C2c3ccccc3C(c3ccccc32)C1C(=O)O (stereo unspecified) | -17.4 | 1.7 | . | 17.4 | . | .
Cc1ccccc1-[n+]1c(-c2ccccc2)cc(-c2ccccc2)cc1-c1ccccc1 | -17.8 | 0.3 | 112.2* | 17.8 | -8.3 | .
C[C@]12CCC(OC(=O)CCC(=O)O)CC1=CCC1C2CC[C@]2(C)C(=O)CCC12 (stereo partly specified) | 10.6 | -2.4 | 20.5 | -10.6 | -3.8 | .
CCc1ccc(N2C(=O)NC(=O)C(Cc3ccc(OC)cc3OC)C2=O)cc1 (stereo unspecified) | 83.6* | 6.1 | 0.4 | -83.6 | -0.4 | -0.18
c1ccc(-c2ccc(CN3Cc4ccccc4-n4nncc4C3)cc2)cc1 | . | -2.3 | . | . | . | .
COC(=O)N1Cc2ccccc2-n2nncc2C1 | . | 2.1 | . | . | . | .
Nc1ccccc1-[n+]1c(-c2ccccc2)cc(-c2ccccc2)cc1-c1ccccc1 | . | 3.3 | 87.3* | . | -5.8 | -2.62
N#Cc1c(/N=C/c2c(O)n(Cc3ccco3)c(=O)[nH]c2=O)sc2c1CCCC2 | -12.0 | 18.5* | -14.6 | 12.0 | 1.0 | .
CC(=O)OC1CCC2(C)C(CCC3C4CC(N5CC5)C(C(C)=O)C4(C)CC(=O)C32)C1 (stereo unspecified) | -27.2 | 1.4 | . | 27.2 | . | .
O=C1C2CCN(CC2)C1Cc1ccc(OCCOc2ccccc2)cc1 (stereo unspecified) | -27.9 | -6.0 | 108.5* | 27.9 | -0.6 | -1.09
CCCCCCn1c(O)c(C=Nc2ccccc2N2CCOCC2)c(=O)[nH]c1=S | . | 1.6 | -3.7 | . | -3.0 | 3.25*
O=C(c1ccccc1)C(CN1CCCC1)c1ccccc1 (stereo unspecified) | -11.3 | -1.4 | 92.7* | 11.3 | . | ?
C[n+]1c(-c2ccccc2)cc(CCCCc2cc(-c3ccccc3)[n+](C)c(-c3ccccc3)c2)cc1-c1ccccc1 | 9.5 | -5.6 | 111.1* | -9.5 | -6.6 | -3.73
Cn1c(O)c(Cc2cccc(Cl)c2Cl)c(=O)n(C)c1=O | -16.1 | 0.4 | 6.0 | 16.1 | -2.2 | .
C[C@]12CCC3[C@@H](CC[C@@H]4C[C@H](O)CC[C@]34C)[C@@H]1CCC2=O (stereo partly specified) | -3.2 | 5.8 | . | 3.2 | -0.9 | .
CCN(CC)c1ccc(N=Cc2c(O)n(-c3cc(OC)ccc3OC)c(=O)[nH]c2=O)cc1 | 91.0* | 6.4 | 9.1 | -90.9 | -5.8 | .
COc1ccc2c(c1)C(NC(C)=O)CCc1cc(OC)c(OC)c(OC)c1-2 (stereo unspecified) | -1.5 | 5.8 | . | 1.5 | . | .
CC(N)C(=O)NC1C2C(=C(O)CC(O)C2O)C(=O)OC1(C)C(Cl)Cl (stereo unspecified) | -10.2 | 1.6 | . | 10.2 | . | .
C/C(=N\N1CCCCCC1)c1c(O)n(-c2ccccc2C)c(=O)[nH]c1=O | 5.8 | -1.0 | 4.0 | -5.8 | -1.0 | -0.49
CC(=O)c1ccc2c(c1)C1C(Cl)C(Sc3ccccc3[N+](=O)[O-])CC1C(c1ccccc1[N+](=O)[O-])N2 (stereo unspecified) | 73.1* | 3.3 | 30.8 | -73.1 | -6.5 | -0.2
COc1ccc(-c2cc(-c3ccccc3)[n+](C)c(-c3ccccc3)c2)cc1 | 14.1 | 3.2 | 102.7* | -14.1 | -5.5 | -4.19
SMILES | SR-BI DiI inh | m5-HT2A agonist | Calb FLC | SR-BI uptake up | beta cell repl | Insulin prom up
COC(=O)C1=C(C(=O)OC)SC2(S1)C(C(=O)OC)=C(C(=O)OC)Sc1c2ssc1=O | -10.2 | 4.5 | . | 10.2 | . | .
COc1ccc(N/N=C/c2c(O)n(-c3cccc(C)c3)c(=O)[nH]c2=O)cc1 | -28.0 | -1.8 | 113.7* | 28.0 | 0.9 | -0.17
O=[N+]([O-])c1ccc(C2[C@H]3C(c4ccccc4)=NC4(CCCC4)N23)cc1 (stereo partly specified) | -3.6 | -3.0 | 99.4* | 3.6 | -4.2 | -0.28
CCN1CCN(C(=O)COc2ccc3oc4c(c3c2)CCCC4)CC1 | 71.9* | -0.1 | . | -71.9 | -1.8 | .
COc1ccc(/C=N\N=C(N)N)cc1 | -10.7 | -3.4 | 6.9 | 10.7 | 2.8 | 0.21
CC(C)(C)C(=O)O[C@H]1CC[C@@]2(C)C(=CC(=O)C3C2CC[C@]2(C)C(=O)[C@@H](F)CC32)C1 (stereo partly specified) | 3.2 | 1.0 | . | -3.2 | -6.0 | .
COC(=O)C1CN(C#N)N(c2ccc(Cl)cc2)C12c1ccccc1-c1ccccc12 (stereo unspecified) | 127.4* | -2.7 | 0.7 | -127.4 | -3.7 | .
OC[C@@H](O)CCl | . | . | -21.7 | . | 0.8 | .
CN1[C@@H]2CCC[C@H]1CC(=O)C2 | -6.1 | -1.3 | . | 6.1 | . | .
COC(=O)C1(F)C(=O)NC(=O)NC1O (stereo unspecified) | . | -1.8 | . | . | . | .
COc1ccc(-[n+]2c(-c3ccccc3)cc(-c3ccc(C)cc3)cc2-c2ccccc2)cc1 | -32.5 | 12.1 | 89.3* | 32.5 | -4.0 | .
O=C1C(Br)C2CCC1C2C(=O)O (stereo unspecified) | . | 1.9 | . | . | . | .
CC(C)C[C@H]1C(=O)N2CCC[C@H]2[C@]2(O)O[C@](NC(=O)[C@@H]3C=C4c5cccc6[nH]cc(c56)C[C@H]4N(C)C3)(C(C)C)C(=O)N12 | 0.7 | 48.9* | . | -0.7 | -7.7 | .
[O-]c1ccccc1-[n+]1c(-c2ccccc2)cc(-c2ccccc2)cc1-c1ccccc1 | -3.6 | -3.7 | 96.2* | 3.6 | -8.6 | .
O=C(COC(=O)c1cc(Br)cc(Br)c1O)NC12CC3CC(CC(C3)C1)C2 | . | -2.1 | . | . | . | .
CCCCn1c(O)c(/C=N/N2CCOCC2)c(=O)[nH]c1=S | -5.8 | -0.6 | 5.4 | 5.8 | -0.2 | 0
NC(N)=N/N=C/c1ccc(N(c2ccccc2)c2ccccc2)cc1 | 21.7 | -4.6 | 93.6* | -21.7 | -5.3 | .

Screening results as filed in PubChem BioAssay.
